For assay [1], the target named is T1, Endothelin receptor type B (Homo sapiens, UniProt P24530).
T1 sequence (P24530 whole entry): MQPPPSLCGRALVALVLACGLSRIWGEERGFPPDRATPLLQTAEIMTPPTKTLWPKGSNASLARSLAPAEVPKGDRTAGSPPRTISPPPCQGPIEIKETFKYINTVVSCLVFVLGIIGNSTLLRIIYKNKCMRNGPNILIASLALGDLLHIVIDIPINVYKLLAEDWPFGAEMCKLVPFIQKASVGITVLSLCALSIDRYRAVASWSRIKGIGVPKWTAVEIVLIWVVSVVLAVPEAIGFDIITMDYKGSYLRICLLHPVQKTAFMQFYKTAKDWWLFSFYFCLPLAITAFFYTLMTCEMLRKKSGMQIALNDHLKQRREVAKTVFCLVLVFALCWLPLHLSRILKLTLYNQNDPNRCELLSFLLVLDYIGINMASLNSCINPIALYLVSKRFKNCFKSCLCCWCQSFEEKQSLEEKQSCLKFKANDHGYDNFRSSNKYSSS
In words: Binding affinity measured in CHO cells stably transfected with the human endothelin B receptor. In kind it is cell-based. An outline of the steps:
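Membranes come from confluent CHO-K1 clones stably expressing human ETB, grown in DME/F12 with 10% FCS and G418 0.5 mg/mL. Specific binding fitted by nonlinear least squares. Triplicate points per IC50.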

Assay [2] addresses T2, Endothelin receptor type B (Rattus norvegicus, UniProt P21451).
T2 sequence (P21451 whole entry): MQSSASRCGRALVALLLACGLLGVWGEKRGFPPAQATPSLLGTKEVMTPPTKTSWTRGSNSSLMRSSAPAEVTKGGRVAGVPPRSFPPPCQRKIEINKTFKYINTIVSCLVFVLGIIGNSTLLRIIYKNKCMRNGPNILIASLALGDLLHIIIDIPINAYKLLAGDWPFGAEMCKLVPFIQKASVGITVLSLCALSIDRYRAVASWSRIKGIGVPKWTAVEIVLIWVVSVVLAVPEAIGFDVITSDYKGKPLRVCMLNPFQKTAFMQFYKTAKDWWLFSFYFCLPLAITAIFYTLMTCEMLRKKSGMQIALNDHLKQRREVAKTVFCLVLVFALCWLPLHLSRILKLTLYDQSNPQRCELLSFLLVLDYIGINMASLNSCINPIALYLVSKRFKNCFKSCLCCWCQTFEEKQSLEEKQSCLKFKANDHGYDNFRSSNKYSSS
In words: Inhibition of SRTX-6c stimulated arachidonic acid release in CHO cells expressing rat ET- B receptors.

The target in assay [3] is T2, Endothelin receptor type B. In words: Binding affinity against endothelin B receptor rat cerebellar membranes.
The nature of assay [4]: Relative affinities against endothelin A receptor (rabbit) and endothelin B receptor (rat). Also noted: reference not given here.
A short description of assay [5]: Relative affinities for rat endothelin B receptor and human endothelin B receptor. On the set-up: reference not given here.
The target of assay [6] is T2, Endothelin receptor type B. Put plainly: Inhibition of SRTX-6c stimulated arachidonic acid release in CHO cells expressing recombinant rat ET- B receptors.

Structures are written as SMILES. Where a name gives a salt, the structure may show the parent alone. Numbered stars: 1 amine (or outer) side, 2 acyl side, 3 side chain; on linkers, the order of the positions; unused ones are H or OH. Square brackets hold non-standard residues; d marks the D form. Peptide text beside a SMILES is read from it. * marks the point of attachment. Dip = N[C@H](C(=O)O)C(c1ccccc1)c1ccccc1; Cyclohexanecarbonyl = O=C(C1CCCCC1)*; NHcHex = C1CCC(N*)CC1; CO = O=C([*:1])[*:2]; Piv = CC(C)(C)C(=O)*; Propionyl = CCC(=O)*; Tfa = O=C(C(F)(F)F)*; Bz = O=C(c1ccccc1)*; Ms = CS(=O)(=O)* Bounds are passed on as bounds.

Consider `CC[C@H](C)[C@H](NC(=O)[C@H](CCCCN)NC(=O)[C@H](CC(C)C)NC(=O)C(NC(C)=O)C(c1ccccc1)c1ccccc1)C(=O)N[C@H](C(=O)N[C@@H](Cc1c[nH]c2ccccc12)C(=O)O)[C@@H](C)CC` (single isomer, unassigned), for which the IC50 in assay [1] was > 10000 nM.
Consider `CC[C@H](C)[C@H](NC(=O)[C@H](CC(=O)O)NC(=O)[C@H](CC(C)C)NC(=O)[C@@H](NC(=O)C(C)(C)C)C(c1ccccc1)c1ccccc1)C(=O)N[C@H](C(=O)N[C@@H](Cc1c[nH]c2ccccc12)C(=O)O)[C@@H](C)CC` (Piv-[Dip]LDIIW-OH), for which the IC50 is 890 nM in assay [2] and 400 nM in assay [3]. The Ratio in assay [4] was found to be 25.
In the case of `CC[C@H](C)[C@H](NC(=O)[C@H](CC(=O)O)NC(=O)[C@H](CC(C)C)NC(=O)[C@@H](NC(=O)C1CCCCC1)C(c1ccccc1)c1ccccc1)C(=O)N[C@H](C(=O)N[C@@H](Cc1c[nH]c2ccccc12)C(=O)O)[C@@H](C)CC` (Cyclohexanecarbonyl-[Dip]LDIIW-OH), the IC50 turned out to be 560 nM in assay [2] and 350 nM in assay [3]. In assay [4], the Ratio was found to be 17.8.
As to `CC[C@H](C)[C@H](NC(=O)[C@H](CC(=O)O)NC(=O)[C@H](CC(C)C)NC(=O)[C@@H](NC(=O)c1ccccc1)C(c1ccccc1)c1ccccc1)C(=O)N[C@H](C(=O)N[C@@H](Cc1c[nH]c2ccccc12)C(=O)O)[C@@H](C)CC` (Bz-[Dip]LDIIW-OH), the values for the half-inhibitory concentration (IC50) in assay [1], in assay [2] and in assay [3] were 4400 nM, 290 nM and 30 nM, respectively. In addition, the Ratio in assay [5] came out at 147; in assay [4], 210.
Turning to `CC[C@H](C)[C@H](NC(=O)[C@H](CCC(=O)O)NC(=O)[C@H](CC(C)C)NC(=O)[C@@H](NC(C)=O)C(c1ccccc1)c1ccccc1)C(=O)N[C@H](C(=O)N[C@@H](Cc1c[nH]c2ccccc12)C(=O)O)[C@@H](C)CC` (Ac-[Dip]LEIIW-OH), the 50% inhibitory concentration (IC50) in assay [1] was 1800 nM; in assay [3] it was 19 nM. In addition, in assay [5], the Ratio was 95.
Regarding `CC[C@H](C)[C@H](NC(=O)[C@H](CC(=O)O)NC(=O)[C@H](CCCNC(=N)N)NC(=O)[C@@H](NC(C)=O)C(c1ccccc1)c1ccccc1)C(=O)N[C@H](C(=O)N[C@@H](Cc1c[nH]c2ccccc12)C(=O)O)[C@@H](C)CC`, the Ratio in assay [5] was 59.
As to `CC[C@H](C)[C@H](NC(=O)[C@H](Cc1ccccc1)NC(=O)[C@H](CC(C)C)NC(=O)[C@@H](NC(C)=O)C(c1ccccc1)c1ccccc1)C(=O)N[C@H](C(=O)N[C@@H](Cc1c[nH]c2ccccc12)C(=O)O)[C@@H](C)CC` (Ac-[Dip]LFIIW-OH), the half-maximal inhibitory concentration (IC50) in assay [1] was > 1600 nM; in assay [3], 60 nM. Moreover, in assay [5], the Ratio was found to be 17.
On to `CC[C@H](C)[C@H](NC(=O)[C@H](CC(=O)O)NC(=O)[C@H](CC(C)C)NC(=O)[C@@H](NC(=O)NC1CCCCC1)C(c1ccccc1)c1ccccc1)C(=O)N[C@H](C(=O)N[C@@H](Cc1c[nH]c2ccccc12)C(=O)O)[C@@H](C)CC` ({NHcHex-CO}-[Dip]LDIIW-OH), for which the concentration for half-maximal inhibition (IC50) in assay [2] turned out to be 210 nM; in assay [3], 68 nM. In assay [4], the Ratio is 29.4.
As for `CC[C@H](C)[C@H](NC(=O)[C@H](CC(=O)O)NC(=O)[C@H](CC(C)C)NC(=O)[C@@H](NS(C)(=O)=O)C(c1ccccc1)c1ccccc1)C(=O)N[C@H](C(=O)N[C@@H](Cc1c[nH]c2ccccc12)C(=O)O)[C@@H](C)CC` (Ms-[Dip]LDIIW-OH), the IC50 in assay [6] is 1300 nM; in assay [3], 260 nM. Also, the Ratio in assay [4] turned out to be 2.1.
`CC[C@H](C)[C@H](NC(=O)[C@H](Cc1ccccc1)NC(=O)[C@H](CC(=O)O)NC(=O)[C@H](CC(C)C)NC(=O)[C@@H](NC(C)=O)C(c1ccccc1)c1ccccc1)C(=O)N[C@@H](Cc1c[nH]c2ccccc12)C(=O)O` (Ac-[Dip]LDFIW-OH): the results for the 50% inhibitory concentration (IC50) in assay [1] and in assay [3] were 900 nM and 56 nM, respectively. Besides, the Ratio in assay [5] came to 16.
As to `CC[C@H](C)[C@H](NC(=O)[C@H](CC(=O)O)NC(=O)[C@H](CCCNC(=N)N)NC(=O)[C@H](NC(C)=O)C(c1ccccc1)c1ccccc1)C(=O)N[C@H](C(=O)N[C@@H](Cc1c[nH]c2ccccc12)C(=O)O)[C@@H](C)CC`, the IC50 in assay [1] came to 590 nM; in assay [3], 10 nM.
Take `CC[C@H](C)[C@H](NC(=O)[C@H](CC(=O)O)NC(=O)[C@H](CC(C)C)NC(=O)[C@@H](NC(=O)C(F)(F)F)C(c1ccccc1)c1ccccc1)C(=O)N[C@H](C(=O)N[C@@H](Cc1c[nH]c2ccccc12)C(=O)O)[C@@H](C)CC` (Tfa-[Dip]LDIIW-OH): the results for the IC50 in assay [2] and in assay [3] were 290 nM and 600 nM, respectively. The Ratio in assay [4] is 0.42.
On to `CCC(=O)N[C@H](C(=O)N[C@@H](CC(C)C)C(=O)N[C@@H](CC(=O)O)C(=O)N[C@H](C(=O)N[C@H](C(=O)N[C@@H](Cc1c[nH]c2ccccc12)C(=O)O)[C@@H](C)CC)[C@@H](C)CC)C(c1ccccc1)c1ccccc1` (Propionyl-[Dip]LDIIW-OH), for which the IC50 in assay [2] turned out to be 220 nM; in assay [3], 260 nM. The Ratio in assay [4] was 3.8.
As for `CC[C@H](C)[C@H](NC(=O)[C@H](CC(=O)O)NC(=O)[C@H](CC(C)C)NC(=O)[C@@H](NC(=O)NC)C(c1ccccc1)c1ccccc1)C(=O)N[C@H](C(=O)N[C@@H](Cc1c[nH]c2ccccc12)C(=O)O)[C@@H](C)CC` ({NHMe-CO}-[Dip]LDIIW-OH), the results for the IC50 in assay [2] and in assay [3] were 20 nM and 140 nM, respectively. Also, in assay [4], the Ratio worked out at 6.1.

As a reminder, the IC50 is the concentration at which inhibition is half-maximal.

The values are drawn from ChEMBL document CHEMBL1128478, “Structure-activity relationships of the potent combined endothelin-A/endothelin-B receptor antagonist Ac-DDip16-Leu-Asp-Ile-Ile-Trp21: development of endothelin-B receptor selective antagonists” (J Med Chem, 1995).
